Reference: ChEMBL document CHEMBL3627671, “Novel derivatives of nitro-substituted salicylic acids: Synthesis, antimicrobial activity and cytotoxicity” (Bioorg Med Chem, 2015)
≈ marks a conversion by molar mass, not a printed value.

Key:
Type in all cases: functional
[1] = tested on: Klebsiella pneumoniae; assay: Antibacterial activity against ESBL-positive Klebsiella pneumoniae J 14368/08 after 48 hrs by microdilution broth method; conditions: J 14368/08, 48 h
Summary of the method: (§1)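 Mueller-Hinton broth microdilution (modified M07-A07), pH 7.4 (±0.2). Compounds dissolved in DMSO, tested at final 500 to 0.49 µmol/L. Inoculum in sterile water matched to 0.5 McFarland. Incubated in the dark, humid atmosphere, 35 °C, read at 24 and 48 h visually and at 540 nm. MIC taken as ≥95% growth reduction (IC95) versus control.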

[2] = tested on: Klebsiella pneumoniae; assay: Antibacterial activity against ESBL-positive Klebsiella pneumoniae J 14368/08 after 24 hrs by microdilution broth method; conditions: J 14368/08, 24 h; summary of the method: as §1
[3] = tested on: Trichosporon asahii; assay: Antifungal activity against Trichosporon asahii 1188 after 24 hrs by microdilution broth method; conditions: Trichosporon asahii, 1188, 24 h
Summary of the method: (§2)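 CLSI M27-A3 broth microdilution in RPMI 1640 with glutamine, buffered to pH 7.0 with MOPS; DMSO diluent. Yeast inoculum 5 × 10^3 ± 0.2 CFU/mL. Moulds grown on Sabouraud agar 3–10 days before spore harvest, final inoculum 0.5-5 × 10^4 CFU/mL, checked in a Bürker chamber. Incubated dark, humid, 35 °C, read at 24 and 48 h visually and at 540 nm. MIC taken as ≥80% (yeasts) or ≥50% (filamentous) growth reduction versus control.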

[4] = tested on: Pseudomonas aeruginosa; assay: Antibacterial activity against Pseudomonas aeruginosa CCM 1961 after 48 hrs by microdilution broth method; conditions: CCM 1961, 48 h; summary of the method: as §1
[5] = tested on: Enterococcus sp.; assay: Antibacterial activity against Enterococcus sp. J 14365/08 after 24 hrs by microdilution broth method; conditions: J 14365/08, 24 h; summary of the method: as §1
[6] = tested on: Mycobacterium avium; assay: Antimycobacterial activity against Mycobacterium avium 330/80 after 14 days; conditions: 330/80, 336 h
[7] = tested on: Trichophyton mentagrophytes; assay: Antifungal activity against Trichophyton mentagrophytes 445 after 24 hrs by microdilution broth method; conditions: Trichophyton mentagrophytes, 445, 24 h
[8] = tested on: Candida tropicalis; assay: Antifungal activity against Candida tropicalis 156 after 24 hrs by microdilution broth method; conditions: Candida tropicalis, 156, 24 h; summary of the method: as §2
[9] = tested on: Aspergillus fumigatus; assay: Antifungal activity against Aspergillus fumigatus 231 after 24 hrs by microdilution broth method; conditions: Aspergillus fumigatus, 231, 24 h; summary of the method: as §2
[10] = tested on: Candida tropicalis; assay: Antifungal activity against Candida tropicalis 156 after 48 hrs by microdilution broth method; conditions: Candida tropicalis, 156, 48 h; summary of the method: as §2
[11] = tested on: Nakaseomyces glabratus; assay: Antifungal activity against Candida glabrata 20/I after 24 hrs by microdilution broth method; summary of the method: as §2
[12] = tested on: Pichia kudriavzevii; assay: Antifungal activity against Candida krusei E28 after 24 hrs by microdilution broth method; conditions: E28, 24 h; summary of the method: as §2
[13] = tested on: Staphylococcus aureus; assay: Antibacterial activity against methicillin-resistant Staphylococcus aureus H 5996/08 after 48 hrs by microdilution broth method; conditions: H 5996/08, 48 h
[14] = tested on: Lichtheimia corymbifera; assay: Antifungal activity against Absidia corymbifera 272 after 48 hrs by microdilution broth method; conditions: Lichtheimia corymbifera, 272, 48 h; summary of the method: as §2
[15] = tested on: Aspergillus fumigatus; assay: Antifungal activity against Aspergillus fumigatus 231 after 48 hrs by microdilution broth method; conditions: Aspergillus fumigatus, 231, 48 h; summary of the method: as §2
[16] = tested on: Lichtheimia corymbifera; assay: Antifungal activity against Absidia corymbifera 272 after 24 hrs by microdilution broth method; conditions: Lichtheimia corymbifera, 272, 24 h; summary of the method: as §2
[17] = tested on: Candida albicans; assay: Antifungal activity against Candida albicans ATCC 44859 after 24 hrs by microdilution broth method; conditions: ATCC 44859, 24 h; summary of the method: as §2
[18] = tested on: Pichia kudriavzevii; assay: Antifungal activity against Candida krusei E28 after 48 hrs by microdilution broth method; conditions: E28, 48 h; summary of the method: as §2
[19] = tested on: Mycobacterium kansasii; assay: Antimycobacterial activity against Mycobacterium kansasii 6509/96 after 7 days; conditions: 6509/96, 168 h
Summary of the method: (§3)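 Šula's semisynthetic medium micromethod at 37 °C, read after 7, 14 and 21 days. The 1.0 McFarland suspension was diluted 10^-4. MIC determined. 6509/96 is a clinical isolate.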

[20] = tested on: Mycobacterium kansasii; assay: Antimycobacterial activity against Mycobacterium kansasii 235/80 after 7 days; conditions: 235/80, 168 h; summary of the method: as §3
[21] = tested on: Mycobacterium kansasii; assay: Antimycobacterial activity against Mycobacterium kansasii 235/80 after 21 days; conditions: 235/80, 504 h; summary of the method: as §3
[22] = tested on: Mycobacterium tuberculosis; assay: Antimycobacterial activity against Mycobacterium tuberculosis H37Rv 331/88 after 21 days; conditions: H37Rv 331/88, 504 h
[23] = tested on: Staphylococcus aureus; assay: Antibacterial activity against Staphylococcus aureus CCM 4516/08 after 48 hrs by microdilution broth method; conditions: CCM 4516/08, 48 h
[24] = tested on: Mycobacterium avium; assay: Antimycobacterial activity against Mycobacterium avium 330/80 after 21 days; conditions: 330/80, 504 h
[25] = tested on: Pseudomonas aeruginosa; assay: Antibacterial activity against Pseudomonas aeruginosa CCM 1961 after 24 hrs by microdilution broth method; conditions: CCM 1961, 24 h; summary of the method: as §1
[26] = tested on: Candida albicans; assay: Antifungal activity against Candida albicans ATCC 44859 after 48 hrs by microdilution broth method; conditions: ATCC 44859, 48 h; summary of the method: as §2
[27] = tested on: Trichophyton mentagrophytes; assay: Antifungal activity against Trichophyton mentagrophytes 445 after 48 hrs by microdilution broth method; conditions: Trichophyton mentagrophytes, 445, 48 h
[28] = tested on: Staphylococcus aureus; assay: Antibacterial activity against methicillin-resistant Staphylococcus aureus H 5996/08 after 24 hrs by microdilution broth method; conditions: H 5996/08, 24 h
[29] = tested on: Mycobacterium tuberculosis; assay: Antimycobacterial activity against Mycobacterium tuberculosis H37Rv 331/88 after 14 days; conditions: H37Rv 331/88, 336 h
[30] = tested on: Staphylococcus aureus; assay: Antibacterial activity against Staphylococcus aureus CCM 4516/08 after 24 hrs by microdilution broth method; conditions: CCM 4516/08, 24 h
[31] = tested on: Escherichia coli; assay: Antibacterial activity against Escherichia coli CCM4517 after 24 hrs by microdilution broth method; conditions: CCM4517, 24 h; summary of the method: as §1
[32] = tested on: Staphylococcus epidermidis; assay: Antibacterial activity against Staphylococcus epidermidis H 6966/08 after 48 hrs by microdilution broth method; conditions: H 6966/08, 48 h; summary of the method: as §1
[33] = tested on: Escherichia coli; assay: Antibacterial activity against Escherichia coli CCM4517 after 48 hrs by microdilution broth method; conditions: CCM4517, 48 h; summary of the method: as §1
[34] = tested on: Mycobacterium kansasii; assay: Antimycobacterial activity against Mycobacterium kansasii 6509/96 after 21 days; conditions: 6509/96, 504 h; summary of the method: as §3
[35] = tested on: Trichosporon asahii; assay: Antifungal activity against Trichosporon asahii 1188 after 48 hrs by microdilution broth method; conditions: Trichosporon asahii, 1188, 48 h; summary of the method: as §2
[36] = tested on: Enterococcus sp.; assay: Antibacterial activity against Enterococcus sp. J 14365/08 after 48 hrs by microdilution broth method; conditions: J 14365/08, 48 h; summary of the method: as §1
[37] = tested on: Klebsiella pneumoniae; assay: Antibacterial activity against Klebsiella pneumoniae D 11750/08 after 24 hrs by microdilution broth method; conditions: D 11750/08, 24 h; summary of the method: as §1
[38] = tested on: Staphylococcus epidermidis; assay: Antibacterial activity against Staphylococcus epidermidis H 6966/08 after 24 hrs by microdilution broth method; conditions: H 6966/08, 24 h; summary of the method: as §1
[39] = tested on: Klebsiella pneumoniae; assay: Antibacterial activity against Klebsiella pneumoniae D 11750/08 after 48 hrs by microdilution broth method; conditions: D 11750/08, 48 h; summary of the method: as §1
[40] = tested on: Mycobacterium kansasii; assay: Antimycobacterial activity against Mycobacterium kansasii 235/80 after 14 days; conditions: 235/80, 336 h; summary of the method: as §3
[41] = tested on: Nakaseomyces glabratus; assay: Antifungal activity against Candida glabrata 20/I after 48 hrs by microdilution broth method; summary of the method: as §2
[42] = tested on: Mycobacterium kansasii; assay: Antimycobacterial activity against Mycobacterium kansasii 6509/96 after 14 days; conditions: 6509/96, 336 h; summary of the method: as §3

O=C(Nc1cccc([N+](=O)[O-])c1)c1cc([N+](=O)[O-])ccc1O
MIC [1]: > 500 µM
MIC [2]: > 500 µM
MIC [3]: > 250 µM
MIC [4]: > 500 µM
MIC [5]: > 500 µM
MIC [6]: 125 µM (≈ 37.9 µg/mL)
MIC [7]: > 250 µM
MIC [8]: > 250 µM
MIC [9]: > 250 µM
MIC [10]: > 250 µM
MIC [11]: > 250 µM
MIC [12]: > 250 µM
MIC [13]: 500 µM (≈ 152 µg/mL)
MIC [14]: > 250 µM
MIC [15]: > 250 µM
MIC [16]: > 250 µM
MIC [17]: > 250 µM
MIC [18]: > 250 µM
MIC [19]: 62.5 µM (≈ 19 µg/mL)
MIC [20]: 16 µM (≈ 4.85 µg/mL)
MIC [21]: 125 µM (≈ 37.9 µg/mL)
MIC [22]: 62.5 µM (≈ 19 µg/mL)
MIC [23]: 500 µM (≈ 152 µg/mL)
MIC [24]: 125 µM (≈ 37.9 µg/mL)
MIC [25]: > 500 µM
MIC [26]: > 250 µM
MIC [27]: > 250 µM
MIC [28]: 500 µM (≈ 152 µg/mL)
MIC [29]: 62.5 µM (≈ 19 µg/mL)
MIC [30]: 500 µM (≈ 152 µg/mL)
MIC [31]: > 500 µM
MIC [32]: 500 µM (≈ 152 µg/mL)
MIC [33]: > 500 µM
MIC [34]: 125 µM (≈ 37.9 µg/mL)
MIC [35]: > 250 µM
MIC [36]: > 500 µM
MIC [37]: > 500 µM
MIC [38]: 500 µM (≈ 152 µg/mL)
MIC [39]: > 500 µM
MIC [40]: 62.5 µM (≈ 19 µg/mL)
MIC [41]: > 250 µM
MIC [42]: 125 µM (≈ 37.9 µg/mL)

O=C(Nc1ccc([N+](=O)[O-])c(C(F)(F)F)c1)c1ccc([N+](=O)[O-])cc1O
MIC [1]: > 500 µM
MIC [2]: > 500 µM
MIC [3]: 250 µM (≈ 92.8 µg/mL)
MIC [4]: > 500 µM
MIC [5]: 250 µM (≈ 92.8 µg/mL)
MIC [6]: 62.5 µM (≈ 23.2 µg/mL)
MIC [7]: 500 µM (≈ 186 µg/mL)
MIC [8]: > 500 µM
MIC [9]: 250 µM (≈ 92.8 µg/mL)
MIC [10]: > 500 µM
MIC [11]: > 500 µM
MIC [12]: 250 µM (≈ 92.8 µg/mL)
MIC [13]: 3.9 µM (≈ 1.45 µg/mL)
MIC [14]: 125 µM (≈ 46.4 µg/mL)
MIC [15]: 250 µM (≈ 92.8 µg/mL)
MIC [16]: 125 µM (≈ 46.4 µg/mL)
MIC [17]: > 500 µM
MIC [18]: 250 µM (≈ 92.8 µg/mL)
MIC [19]: 16 µM (≈ 5.94 µg/mL)
MIC [20]: 16 µM (≈ 5.94 µg/mL)
MIC [21]: 32 µM (≈ 11.9 µg/mL)
MIC [22]: 16 µM (≈ 5.94 µg/mL)
MIC [23]: 7.81 µM (≈ 2.9 µg/mL)
MIC [24]: 62.5 µM (≈ 23.2 µg/mL)
MIC [25]: > 500 µM
MIC [26]: > 500 µM
MIC [27]: > 500 µM
MIC [28]: 3.9 µM (≈ 1.45 µg/mL)
MIC [29]: 16 µM (≈ 5.94 µg/mL)
MIC [30]: 7.81 µM (≈ 2.9 µg/mL)
MIC [31]: > 500 µM
MIC [32]: 7.81 µM (≈ 2.9 µg/mL)
MIC [33]: > 500 µM
MIC [34]: 32 µM (≈ 11.9 µg/mL)
MIC [35]: 500 µM (≈ 186 µg/mL)
MIC [36]: 500 µM (≈ 186 µg/mL)
MIC [37]: > 500 µM
MIC [38]: 7.81 µM (≈ 2.9 µg/mL)
MIC [39]: > 500 µM
MIC [40]: 32 µM (≈ 11.9 µg/mL)
MIC [41]: > 500 µM
MIC [42]: 32 µM (≈ 11.9 µg/mL)
